The values below come from ChEMBL document CHEMBL4837217, “Design, synthesis, in vitro and in vivo biological evaluation of pyranone-piperazine analogs as potent antileishmanial agents” (Eur J Med Chem, 2021).

The test system of assay [1] is Leishmania donovani. In words: Antileishmanial activity against log phase of Leishmania donovani MHOM/IN/80/Dd8 promastigotes assessed as reduction in cell viability at 50 uM incubated for 72 hrs by MTT assay. Format: functional. In a few lines:
(§1)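 Log-phase luciferase-transfected L. donovani Dd8 promastigotes (M199 + 10% FBS, 24 °C) treated with compounds at 25 and 50 µM in DMSO, with 0.1% DMSO vehicle control. After 72 h, MTT added 4 h. Formazan dissolved in DMSO, read at 570 nm. Percent inhibition reported as mean ± SD of at least three independent experiments in replicate.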
On the technique in general: Tetrazolium assays rely on reduction of a dye to a coloured formazan, in cell work by metabolically active cells.

In assay [2] the test system is Splenocyte. In words: Immunomodulatory activity in BALB/c mouse infected with Leishmania donovani amastigotes assessed as decrease in TGF-beta level in splenocytes supernatants at 25 mg/kg, po for 5 days. The following applies: time 5.0 day. The class given is functional, organism-based.
In assay [3] the test system is Leishmania donovani. The assay can be described thus: Antileishmanial activity against amastigote stage of Leishmania donovani MHOM/IN/80/Dd8 harboring luciferase gene infected in mouse J774 cells assessed as parasite growth inhibition at 50 uM incubated for 72 hrs by Steady-Glo reagent based luciferase assay. The class given is functional. To be noted: MHOM/IN/80/Dd8, J774. The method in brief: (§2)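 J774 murine macrophages, 4 × 10⁴ cells/well in RPMI with 10% FBS for 24 h, are infected for 24 h at 37 °C, 5% CO₂ with stationary-phase luciferase-transfected L. donovani Dd8 promastigotes at a 1:8 macrophage:parasite ratio. Compounds are dissolved in DMSO. Luminescence is read after Steady-Glo is added in PBS. IC₅₀ is taken from a four-parameter Hill nonlinear regression. Miltefosine is the reference.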

Assay [4] has as its system Leishmania donovani. In words: Antileishmanial activity against log phase of Leishmania donovani MHOM/IN/80/Dd8 promastigotes assessed as reduction in cell viability at 25 uM incubated for 72 hrs by MTT assay. The class given is functional. In a few lines: as §1
Assay [5] relates to Splenocyte. The assay can be described thus: Immunomodulatory activity in BALB/c mouse infected with Leishmania donovani amastigotes assessed as decrease in IL-10 level in splenocytes supernatants at 25 mg/kg, po for 5 days. The following applies: time 5.0 day. Format: functional, organism-based.
Assay [6] relates to Splenocyte. In words: Immunomodulatory activity in BALB/c mouse infected with Leishmania donovani amastigotes assessed as increase in IFN-gamma level in splenocytes supernatants at 25 mg/kg, po for 5 days. Format: functional, organism-based. To be noted: time 5.0 day.
Assay [7] relates to Leishmania donovani. The assay can be described thus: Antileishmanial activity against amastigote stage of Leishmania donovani MHOM/IN/80/Dd8 harboring luciferase gene infected in mouse J774 cells assessed as parasite growth inhibition incubated for 72 hrs by Steady-Glo reagent based luciferase assay. The class given is functional, organism-based. The following applies: MHOM/IN/80/Dd8, J774, 72 h. In a few lines: as §2

Assay [8] has as its system Leishmania donovani. The assay can be described thus: Antileishmanial activity against Leishmania donovani MHOM/IN/80/Dd8 infected in BALB/c mouse assessed as reduction in organ intracellular amastigote burden at 25 mg/kg, po for 5 days and measured at 1 week post-treatment by Giemsa staining based assay relative to control. The class given is functional. To be noted: MHOM/IN/80/Dd8, po, 288 h, time 12 day. The method in brief:
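Female BALB/c mice (20–25 g), 5/group, infected iv with 2 × 10^7 stationary-phase L. donovani promastigotes. Reference drug given orally at 25 mg/kg daily for 5 consecutive days. Sacrificed day 7 post-treatment. Liver and spleen impression smears fixed in methanol, stained with 30% Giemsa for 2 h. Amastigotes/1000 nucleated cells counted and expressed as LDU.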

The test system of assay [9] is Leishmania donovani. The assay can be described thus: Antileishmanial activity against amastigote stage of Leishmania donovani MHOM/IN/80/Dd8 harboring luciferase gene infected in mouse J774 cells assessed as parasite growth inhibition at 25 uM incubated for 72 hrs by Steady-Glo reagent based luciferase assay. To be noted: MHOM/IN/80/Dd8, J774. The class given is functional. In a few lines:
as §2

Assay [10] concerns Splenocyte. In words: Immunomodulatory activity in BALB/c mouse infected with Leishmania donovani amastigotes assessed as increase in IL-12 level in splenocytes supernatants at 25 mg/kg, po for 5 days. Format: functional, organism-based. The following applies: time 5.0 day.

Activity calls are given as the source filed them. The calls are words filed in the database; no cut-off is given here.

As to `CCCCCCCCCCCCCCCCOP(=O)([O-])OCC[N+](C)(C)C` [MILTEFOSINE], the inhibition (usually the change of the read-out against control, counted positive when it falls) at 50 µM was 99.7% in assay [1] and 95.3% in assay [3]. Also, the result in assay [2], in assay [5], in assay [6] and in [10] was Active. Also, the inhibition at 25 µM came to 99.4% in [4] and 91.2% in [9]. Also, the IC50 (usually the concentration that gives 50% inhibition) in [7] turned out to be 12.8 µM. The inhibition in vivo (in general, the relative decrease from the control value, in per cent) at 25 mg/kg in [8] is more than 97%.
